{"source": "ChEMBL document CHEMBL4732095", "about": "“Novel naphthylamide derivatives as dual-target antifungal inhibitors: Design, synthesis and biological evaluation” (Eur J Med Chem, 2021)", "key": {"Candida albicans [1]": {"system": "Candida albicans", "assay": "Antifungal activity against Candida albicans ATCC 10231 assessed as inhibition of microbial growth by NCCLS protocol based method", "type": "functional", "method_in_brief": "(§1)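 Broth MIC50 determined following NCCLS guidelines in Sabouraud medium, with fungal suspension in 24-well format. Compound tested at 0.0625, 0.125, 0.5, 1, 2, 4, 8 and 16 μg/mL. Plates cultured statically at 35 °C. MIC50 is the lowest concentration giving 50% growth inhibition. Naftifine and fluconazole served as positive controls.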"}, "Nakaseomyces glabratus": {"system": "Nakaseomyces glabratus", "assay": "Antifungal activity against Candida glabrata ATCC 0001 assessed as inhibition of microbial growth by NCCLS protocol based method", "type": "functional", "method_in_brief": "as §1"}, "Pichia kudriavzevii": {"system": "Pichia kudriavzevii", "assay": "Antifungal activity against Candida krusei ATCC 6258 assessed as inhibition of microbial growth by NCCLS protocol based method", "type": "functional", "method_in_brief": "as §1"}, "Candida tropicalis": {"system": "Candida tropicalis", "assay": "Antifungal activity against Candida tropicalis ATCC 1369 assessed as inhibition of microbial growth by NCCLS protocol based method", "type": "functional", "method_in_brief": "as §1"}, "Aspergillus fumigatus": {"system": "Aspergillus fumigatus", "assay": "Antifungal activity against Aspergillus fumigatus KM8001 assessed as inhibition of microbial growth by NCCLS protocol based method", "type": "functional", "method_in_brief": "as §1"}, "Candida albicans [2]": {"system": "Candida albicans", "assay": "Antifungal activity against fluconazole-resistant Candida albicans 17# assessed as inhibition of microbial growth by NCCLS protocol based method", "type": "functional"}, "Candida albicans [3]": {"system": "Candida albicans", "assay": "Antifungal activity against fluconazole-resistant Candida albicans CaR assessed as inhibition of microbial growth by NCCLS protocol based method", "type": "functional"}, "Candida albicans [4]": {"system": "Candida albicans", "assay": "Antifungal activity against fluconazole-resistant Candida albicans 632 assessed as inhibition of microbial growth by NCCLS protocol based method", "type": "functional"}, "Candida albicans [5]": {"system": "Candida albicans", "assay": "Antifungal activity against fluconazole-resistant Candida albicans 901 assessed as inhibition of microbial growth by NCCLS protocol based method", "type": "functional"}, "Candida albicans [6]": {"system": "Candida albicans", "assay": "Antifungal activity against fluconazole-resistant Candida albicans 904 assessed as inhibition of microbial growth by NCCLS protocol based method", "type": "functional"}, "Candida albicans [7]": {"system": "Candida albicans", "assay": "Antifungal activity against Candida albicans ATCC SC5314 assessed as decrease in fungal cell density at 10 nM/mL by polarizing microscopy", "type": "functional, organism-based", "settings": "dose 10.0 nmol/ml", "method_in_brief": "(§2)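 C. albicans ATCC SC5314 observed by polarizing microscopy over treatment time. Untreated, fluconazole- and naftifine-treated control groups were included. Cell density, dividing cells and cell fracture were assessed, with cell counts taken per field.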"}, "Candida albicans [8]": {"system": "Candida albicans", "assay": "Antifungal activity against Candida albicans ATCC SC5314 assessed as reduction in cell division at 10 nM/mL by polarizing microscopy", "type": "functional, organism-based", "settings": "dose 10.0 nmol/ml", "method_in_brief": "as §2"}, "Candida albicans [9]": {"system": "Candida albicans", "assay": "Antifungal activity against Candida albicans ATCC SC5314 assessed as induction of cell fracture at 10 nM/mL by polarizing microscopy", "type": "functional, organism-based", "settings": "dose 10.0 nmol/ml", "method_in_brief": "as §2"}, "[10]": {"target": "T1, Lanosterol 14-alpha demethylase (Candida albicans (strain SC5314 / ATCC MYA-2876) (Yeast), UniProt P10613)", "T1 sequence (P10613 whole entry)": "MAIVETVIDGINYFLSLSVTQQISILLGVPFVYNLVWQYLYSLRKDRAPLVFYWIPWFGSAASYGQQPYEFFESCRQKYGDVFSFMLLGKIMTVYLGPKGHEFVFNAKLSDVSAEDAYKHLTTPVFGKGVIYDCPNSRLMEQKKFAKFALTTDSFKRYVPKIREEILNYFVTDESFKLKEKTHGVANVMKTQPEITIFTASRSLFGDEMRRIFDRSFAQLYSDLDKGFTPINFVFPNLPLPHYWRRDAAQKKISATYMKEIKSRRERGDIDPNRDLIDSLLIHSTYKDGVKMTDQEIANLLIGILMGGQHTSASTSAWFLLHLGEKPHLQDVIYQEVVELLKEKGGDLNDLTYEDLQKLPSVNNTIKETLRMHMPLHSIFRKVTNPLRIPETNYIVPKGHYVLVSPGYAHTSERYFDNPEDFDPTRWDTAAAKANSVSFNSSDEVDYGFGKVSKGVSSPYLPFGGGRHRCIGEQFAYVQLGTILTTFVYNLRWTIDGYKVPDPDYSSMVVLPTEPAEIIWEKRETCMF", "assay": "Inhibition of CYP51 in Candida albicans ATCC SC5314 assessed as ergosterol level at 0.125 ug/ml incubated for 48 hrs by LC/MS analysis (reference value: 95.1 %)", "parameters": "scale not given: the % may be the effect or the level left", "settings": "candida albicans sc5314, 48 h, at 0.125 µg/mL", "method_in_brief": "(§3)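 C. albicans ATCC SC5314 cells exposed to drug at 0.125, 0.5 or 4 μg/mL for 48 h, alongside an untreated control. Sterols were extracted and analysed by LC-MS. Ergosterol, squalene, lanosterol, eburicol and unknown sterols are each given as % of total sterols, calculated from the peak area ratio of each component.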"}, "[11]": {"target": "T1, Lanosterol 14-alpha demethylase", "assay": "Inhibition of CYP51 in Candida albicans ATCC SC5314 assessed as ergosterol level at 0.5 ug/ml incubated for 48 hrs by LC/MS analysis (reference value: 95.1 %)", "parameters": "scale not given: the % may be the effect or the level left", "settings": "candida albicans sc5314, 48 h, at 0.5 µg/mL", "method_in_brief": "(§4)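 C. albicans SC5314 cells exposed to compound (0.125, 0.5 or 4 μg/mL) for 48 h alongside untreated and naftifine/fluconazole-treated groups; sterol fraction analysed by LC-MS; each component expressed as percent of total sterols from peak area ratios.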"}, "[12]": {"target": "T1, Lanosterol 14-alpha demethylase", "assay": "Inhibition of CYP51 in Candida albicans ATCC SC5314 assessed as ergosterol level at 4 ug/ml incubated for 48 hrs by LC/MS analysis (reference value: 95.1 %)", "parameters": "scale not given: the % may be the effect or the level left", "settings": "candida albicans sc5314, 48 h, at 4 µg/mL", "method_in_brief": "as §4"}, "[13]": {"target": "T1, Lanosterol 14-alpha demethylase", "assay": "Inhibition of CYP51 in Candida albicans ATCC SC5314 assessed as squalene level at 4 ug/ml incubated for 48 hrs by LC/MS analysis", "parameters": "scale not given: the % may be the effect or the level left", "settings": "candida albicans sc5314, 48 h, at 4 µg/mL", "method_in_brief": "as §4"}, "[14]": {"target": "T1, Lanosterol 14-alpha demethylase", "assay": "Inhibition of CYP51 in Candida albicans ATCC SC5314 assessed as lanosterol level at 0.125 ug/ml incubated for 48 hrs by LC/MS analysis", "parameters": "scale not given: the % may be the effect or the level left", "settings": "candida albicans sc5314, 48 h, at 0.125 µg/mL", "method_in_brief": "as §3"}, "[15]": {"target": "T1, Lanosterol 14-alpha demethylase", "assay": "Inhibition of CYP51 in Candida albicans ATCC SC5314 assessed as lanosterol level at 0.5 ug/ml incubated for 48 hrs by LC/MS analysis", "parameters": "scale not given: the % may be the effect or the level left", "settings": "candida albicans sc5314, 48 h, at 0.5 µg/mL", "method_in_brief": "as §4"}, "[16]": {"target": "T1, Lanosterol 14-alpha demethylase", "assay": "Inhibition of CYP51 in Candida albicans ATCC SC5314 assessed as lanosterol level at 4 ug/ml incubated for 48 hrs by LC/MS analysis", "parameters": "scale not given: the % may be the effect or the level left", "settings": "candida albicans sc5314, 48 h, at 4 µg/mL", "method_in_brief": "as §4"}, "[17]": {"target": "T1, Lanosterol 14-alpha demethylase", "assay": "Inhibition of CYP51 in Candida albicans ATCC SC5314 assessed as eburicol level at 0.125 ug/ml incubated for 48 hrs by LC/MS analysis (reference value: 1.4 %)", "parameters": "scale not given: the % may be the effect or the level left", "settings": "candida albicans sc5314, 48 h, at 0.125 µg/mL", "method_in_brief": "as §3"}, "[18]": {"target": "T1, Lanosterol 14-alpha demethylase", "assay": "Inhibition of CYP51 in Candida albicans ATCC SC5314 assessed as eburicol level at 0.5 ug/ml incubated for 48 hrs by LC/MS analysis (reference value: 1.4 %)", "parameters": "scale not given: the % may be the effect or the level left", "settings": "candida albicans sc5314, 48 h, at 0.5 µg/mL", "method_in_brief": "as §4"}, "[19]": {"target": "T1, Lanosterol 14-alpha demethylase", "assay": "Inhibition of CYP51 in Candida albicans ATCC SC5314 assessed as eburicol level at 4 ug/ml incubated for 48 hrs by LC/MS analysis (reference value: 1.4 %)", "parameters": "scale not given: the % may be the effect or the level left", "settings": "candida albicans sc5314, 48 h, at 4 µg/mL", "method_in_brief": "as §4"}, "[20]": {"target": "T1, Lanosterol 14-alpha demethylase", "assay": "Inhibition of CYP51 in Candida albicans ATCC SC5314 assessed as unknown sterol level at 0.125 ug/ml incubated for 48 hrs by LC/MS analysis", "parameters": "scale not given: the % may be the effect or the level left", "settings": "candida albicans sc5314, 48 h, at 0.125 µg/mL", "method_in_brief": "as §3"}, "[21]": {"target": "T1, Lanosterol 14-alpha demethylase", "assay": "Inhibition of CYP51 in Candida albicans ATCC SC5314 assessed as unknown sterol level at 0.5 ug/ml incubated for 48 hrs by LC/MS analysis", "parameters": "scale not given: the % may be the effect or the level left", "settings": "candida albicans sc5314, 48 h, at 0.5 µg/mL", "method_in_brief": "as §4"}, "[22]": {"target": "T1, Lanosterol 14-alpha demethylase", "assay": "Inhibition of CYP51 in Candida albicans ATCC SC5314 assessed as unknown sterol level at 4 ug/ml incubated for 48 hrs by LC/MS analysis", "parameters": "scale not given: the % may be the effect or the level left", "settings": "candida albicans sc5314, 48 h, at 4 µg/mL", "method_in_brief": "as §4"}, "[23]": {"target": "T1, Lanosterol 14-alpha demethylase", "assay": "Inhibition of Candida albicans ATCC SC5314 CYP51 incubated for 30 mins by HPLC method"}}, "note": "Active and inactive are the calls of the source. The rule behind the calls is not given here."}
{"smiles": "OC(Cn1cncn1)(Cn1cncn1)c1ccc(F)cc1F", "note": "[FLUCONAZOLE]", "values": [{"measurement": "MIC50", "setting": "Candida albicans [1]", "result": 0.25, "unit": "µg/mL"}, {"measurement": "MIC50", "setting": "Nakaseomyces glabratus", "result": 0.25, "unit": "µg/mL"}, {"measurement": "MIC50", "setting": "Pichia kudriavzevii", "result": 1, "unit": "µg/mL"}, {"measurement": "MIC50", "setting": "Candida tropicalis", "result": 0.25, "unit": "µg/mL"}, {"measurement": "MIC50", "setting": "Aspergillus fumigatus", "result": "> 16", "unit": "µg/mL"}, {"measurement": "MIC50", "setting": "Candida albicans [2]", "result": 8, "unit": "µg/mL"}, {"measurement": "MIC50", "setting": "Candida albicans [3]", "result": "> 16", "unit": "µg/mL"}, {"measurement": "MIC50", "setting": "Candida albicans [4]", "result": 8, "unit": "µg/mL"}, {"measurement": "MIC50", "setting": "Candida albicans [5]", "result": "> 16", "unit": "µg/mL"}, {"measurement": "MIC50", "setting": "Candida albicans [6]", "result": 8, "unit": "µg/mL"}, {"measurement": "Activity", "setting": "Candida albicans [7]", "result": "Active"}, {"measurement": "Activity", "setting": "Candida albicans [8]", "result": "Active"}, {"measurement": "Activity", "setting": "Candida albicans [9]", "result": "Active"}, {"measurement": "Activity", "setting": "[10]", "result": 78.5, "unit": "%"}, {"measurement": "Activity", "setting": "[11]", "result": 43.9, "unit": "%"}, {"measurement": "Activity", "setting": "[12]", "result": 12.7, "unit": "%"}, {"measurement": "Activity", "setting": "[13]", "result": 1.3, "unit": "%"}, {"measurement": "Activity", "setting": "[14]", "result": 5.1, "unit": "%"}, {"measurement": "Activity", "setting": "[15]", "result": 8.9, "unit": "%"}, {"measurement": "Activity", "setting": "[16]", "result": 16.3, "unit": "%"}, {"measurement": "Activity", "setting": "[17]", "result": 12.8, "unit": "%"}, {"measurement": "Activity", "setting": "[18]", "result": 42.5, "unit": "%"}, {"measurement": "Activity", "setting": "[19]", "result": 64.5, "unit": "%"}, {"measurement": "Activity", "setting": "[20]", "result": 3.6, "unit": "%"}, {"measurement": "Activity", "setting": "[21]", "result": 4.7, "unit": "%"}, {"measurement": "Activity", "setting": "[22]", "result": 5.2, "unit": "%"}, {"measurement": "IC50", "setting": "[23]", "result": 116, "unit": "nM"}]}
